Experimental data published in ChEMBL document CHEMBL4406880, “Design, synthesis, and bioactivity of dihydropyrimidine derivatives as kinesin spindle protein inhibitors” (Bioorg Med Chem, 2019).

Key:
Type in all cases: functional
UACC-257 = assay: Growth inhibition of human UACC257 cells assessed as cell viability at 0.1 uM incubated for 48 hrs by sulforhodamine B assay; settings: UACC-257, 48 h, read-out: Activity
SNB-75 = assay: Growth inhibition of human SNB75 cells incubated for 48 hrs by sulforhodamine B assay; settings: SNB-75, 48 h
Method in brief: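 NCI-60 five-dose SRB assay. Cells were exposed for 48 h to tenfold dilutions of 0.01, 0.1, 1, 10 and 100 µM, in RPMI 1640 with 5% FBS. Plates fixed with TCA at the time of drug addition served as the time-zero reference. GI50 is the concentration giving a 50% reduction in net growth. TGI is total growth inhibition. LC50 is a net 50% loss of the initial cells.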

Hs-578T [1] = assay: Growth inhibition of human Hs 578T cells incubated for 48 hrs by sulforhodamine B assay
Method in brief: (§1)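 NCI-60 five-dose SRB assay in RPMI 1640 with 5% FBS, 37 °C, 5% CO2. Compound given at five tenfold dilutions, 0.01–100 µM, for 48 h. Adherent cells fixed with TCA, suspension cells with 16% final TCA. Bound SRB read at 515 nm and growth calculated against time-zero and untreated controls. GI50 taken from dose–response curves as the concentration giving a 50% decrease in net cell growth.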

HOP-92 = assay: Growth inhibition of human HOP92 cells incubated for 48 hrs by sulforhodamine B assay; settings: HOP-92, 48 h
Method in brief: (§2)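 NCI-60 five-dose assay, SRB end-point, same culture conditions. Compound is tested at tenfold dilutions of 0.01, 0.1, 1, 10 and 100 µM for 48 h at 37 °C, with DMSO/PBS vehicle controls. Percentage growth at each concentration is taken against untreated cells and a time-zero plate. GI50 is 50% net growth decrease, TGI is total growth inhibition, and LC50 is 50% loss of initial cells.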

SF-295 = assay: Growth inhibition of human SF295 cells assessed as cell viability at 100 uM incubated for 48 hrs by sulforhodamine B assay; settings: SF-295, 48 h, read-out: Activity
HL-60(TB) = assay: Growth inhibition of human HL-60(TB) cells assessed as cell viability at 0.1 uM incubated for 48 hrs by sulforhodamine B assay; settings: HL-60, 48 h, read-out: Activity; method in brief: as §2
A498 = assay: Growth inhibition of human A498 cells assessed as cell viability at 100 uM incubated for 48 hrs by sulforhodamine B assay; settings: A498, 48 h, read-out: Activity
Method in brief: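 NCI-60 five-dose mode: five tenfold dilutions (0.01, 0.1, 1, 10, 100 µM) are applied for 48 h to cells in RPMI 1640 with 5% FBS at 37 °C. Endpoint is TCA fixation with sulforhodamine B read at 515 nm. % growth comes from the 0 h and control absorbances. GI50 is the concentration giving a 50% reduction in net cell growth.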

NCI-H522 = assay: Growth inhibition of human NCI-H522 cells assessed as cell viability at 0.001 uM incubated for 48 hrs by sulforhodamine B assay relative to control; settings: NCI-H522, 48 h, read-out: Activity
CCRF-CEM = assay: Growth inhibition of human CCRF-CEM cells assessed as cell viability at 0.1 uM incubated for 48 hrs by sulforhodamine B assay; settings: read-out: Activity
OVCAR-4 [2] = assay: Growth inhibition of human OVCAR4 cells incubated for 48 hrs by sulforhodamine B assay; settings: OVCAR-4, 48 h; method in brief: as §1
UACC-62 [3] = assay: Growth inhibition of human UACC62 cells assessed as cell viability at 0.001 uM incubated for 48 hrs by sulforhodamine B assay relative to control; settings: UACC-62, 48 h, read-out: Activity
A549 = assay: Growth inhibition of human A549/ATCC cells assessed as cell viability at 0.001 uM incubated for 48 hrs by sulforhodamine B assay relative to control; settings: A549, 48 h, read-out: Activity
Hs-578T [4] = assay: Growth inhibition of human Hs 578T cells assessed as cell viability at 1 uM incubated for 48 hrs by sulforhodamine B assay; settings: read-out: Activity
HT-29 = assay: Growth inhibition of human HT-29 cells assessed as cell viability at 0.1 uM incubated for 48 hrs by sulforhodamine B assay; settings: HT-29, 48 h, read-out: Activity
SK-OV-3 = assay: Growth inhibition of human SKOV3 cells assessed as cell viability at 100 uM incubated for 48 hrs by sulforhodamine B assay; settings: SK-OV-3, 48 h, read-out: Activity
LOX IMVI = assay: Growth inhibition of human LOXIMVI cells assessed as cell viability at 0.1 uM incubated for 48 hrs by sulforhodamine B assay; settings: read-out: Activity
SK-MEL-2 = assay: Growth inhibition of human SK-MEL-2 cells assessed as cell viability at 0.1 uM incubated for 48 hrs by sulforhodamine B assay; settings: SK-MEL-2, 48 h, read-out: Activity
ACHN = assay: Growth inhibition of human ACHN cells assessed as cell viability at 0.001 uM incubated for 48 hrs by sulforhodamine B assay relative to control; settings: read-out: Activity
TK-10 = assay: Growth inhibition of human TK10 cells assessed as cell viability at 1 uM incubated for 48 hrs by sulforhodamine B assay; settings: TK-10, 48 h, read-out: Activity
OVCAR-4 [5] = assay: Growth inhibition of human OVCAR4 cells assessed as cell viability at 100 uM incubated for 48 hrs by sulforhodamine B assay; settings: OVCAR-4, 48 h, read-out: Activity
OVCAR-3 = assay: Growth inhibition of human OVCAR3 cells assessed as cell viability at 0.1 uM incubated for 48 hrs by sulforhodamine B assay; settings: OVCAR-3, 48 h, read-out: Activity
SK-MEL-5 = assay: Growth inhibition of human SK-MEL-5 cells assessed as cell viability at 100 uM incubated for 48 hrs by sulforhodamine B assay; settings: SK-MEL-5, 48 h, read-out: Activity
IGROV-1 = assay: Growth inhibition of human IGROV1 cells assessed as cell viability at 1 uM incubated for 48 hrs by sulforhodamine B assay; settings: IGROV-1, 48 h, read-out: Activity
UACC-62 [6] = assay: Growth inhibition of human UACC62 cells assessed as cell viability at 1 uM incubated for 48 hrs by sulforhodamine B assay; settings: UACC-62, 48 h, read-out: Activity
SF-268 = assay: Growth inhibition of human SF268 cells assessed as cell viability at 1 uM incubated for 48 hrs by sulforhodamine B assay; settings: SF-268, 48 h, read-out: Activity
[7] = read-out: LC50 (the source's name)
[8] = read-out: pLC50 (the source's name) (converted)

CC1=C(C(=O)OCc2ccccc2)C(c2ccc3c(c2)OCO3)n2c(nc3ccccc32)N1 (racemic)
viability at 0.1 µM (UACC-257): 91% | GI50 (SNB-75; read-out: GI50): 0.22 µM | LC50 (concentration giving 50% net loss of initial cells) (SNB-75; read-out: LC50): > 100 µM | TGI (SNB-75; read-out: TGI): 0.8 µM | GI50 (SNB-75; read-out: pGI50 (converted)): 0.214 µM | LC50 (concentration giving 50% net loss of initial cells) (SNB-75; read-out: pLC50 (converted)): > 100 µM | TGI (SNB-75; read-out: pTGI (converted)): 0.794 µM | GI50 (Hs-578T [1]; read-out: GI50): 0.28 µM | CC50 (Hs-578T [1]; [7]): > 100 µM | TGI (Hs-578T [1]; read-out: TGI): 23.8 µM | GI50 (Hs-578T [1]; read-out: pGI50 (converted)): 0.282 µM | CC50 (Hs-578T [1]; [8]): > 100 µM | TGI (Hs-578T [1]; read-out: pTGI (converted)): 24 µM | LC50 (concentration killing 50% of initial cells) (HOP-92; read-out: LC50): > 100 µM | TGI (HOP-92; read-out: TGI): > 100 µM | LC50 (concentration killing 50% of initial cells) (HOP-92; read-out: pLC50 (converted)): > 100 µM | TGI (HOP-92; read-out: pTGI): > 100 µM | viability at 100 µM (SF-295): 8% | viability at 0.1 µM (HL-60(TB)): 97% | viability at 100 µM (A498): 37% | viability at 0.001 µM (NCI-H522): 78% | viability at 0.1 µM (CCRF-CEM): 98% | GI50 (OVCAR-4 [2]; read-out: GI50): 13.3 µM | CC50 (OVCAR-4 [2]; [7]): > 100 µM | TGI (OVCAR-4 [2]; read-out: TGI): > 100 µM | GI50 (OVCAR-4 [2]; read-out: pGI50 (converted)): 13.2 µM | CC50 (OVCAR-4 [2]; [8]): > 100 µM | TGI (OVCAR-4 [2]; read-out: pTGI): > 100 µM | viability at 0.001 µM (UACC-62 [3]): 90% | viability at 0.001 µM (A549): 95% | viability at 1 µM (Hs-578T [4]): 5% | viability at 0.1 µM (HT-29): 99% | viability at 100 µM (SK-OV-3): 42% | viability at 0.1 µM (LOX IMVI): 93% | viability at 0.1 µM (SK-MEL-2): 101% | viability at 0.001 µM (ACHN): 99% | viability at 1 µM (TK-10): 71% | viability at 100 µM (OVCAR-4 [5]): 19% | viability at 0.1 µM (OVCAR-3): 85% | viability at 100 µM (SK-MEL-5): 35% | viability at 1 µM (IGROV-1): 39% | viability at 1 µM (UACC-62 [6]): 29% | viability at 1 µM (SF-268): 32%
